High-throughput results deposited in PubChem BioAssay by several laboratories.
An excerpt weighted towards active compounds, which were near 4.5% of everything screened.
RGS4 inh: inhibitors of human RGS4; B-score at 10 µM; HEK293 M3R/RGS4 inducible, Fluo-4 calcium flux; stronger effect = higher value; triggered by carbachol at its EC20; AID 463165; hit rate 0.45% among 310,000; P49798;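 active = B-score, a plate-corrected calcium signal, over three deviations above library mean, with baseline fluorescence within five deviations of library mean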;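 note: RGS4 expression induced by doxycycline in cells with stable M3 receptor; B-score is computed from the integrated fluorescence ratio over baseline after carbachol; higher B-score means a larger calcium signal and so more RGS4 inhibition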
Target sequence (P49798 whole entry, looked up): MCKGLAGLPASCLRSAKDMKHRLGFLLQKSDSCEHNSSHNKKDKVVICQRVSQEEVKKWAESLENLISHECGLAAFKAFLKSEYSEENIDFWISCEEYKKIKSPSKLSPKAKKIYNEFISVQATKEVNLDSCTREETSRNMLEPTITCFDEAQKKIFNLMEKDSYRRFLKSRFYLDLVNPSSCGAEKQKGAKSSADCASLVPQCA
MrgX1 agonist: agonists of human MrgX1 receptor; B-score at 10 µM; MrgX1-HEK293 cells, Fluo-4 calcium fluorescence, agonist mode; stronger effect = higher value; hit rate 0.44% among 310,000;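 active = calcium response B-score plate-corrected fluorescence ratio at least 3 library SD, with starting fluorescence B-score inside 5 SD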
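Assay system: stable human MrgX1 HEK293 cell line. Quantity: 15,000 cells per well. Schedule: cells plated overnight, dye loaded 0.5 h 37 °C, 0.5 h room temperature. Detection: Fluo-4 NW calcium-flux fluorescence, kinetic read. Read-out basis: peak-minus-minimum fluorescence over baseline, converted to B scores. Control set: positive and negative control wells on each plate.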
RGS4 pot: potentiators or activators of RGS4 | hit rate 0.92% among 310,000 | HEK293 M3R/inducible RGS4, carbachol calcium flux Fluo4; stronger effect = lower value | B-score at 10 µM;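 active = B-score of the integrated calcium signal more than 4 SD below the library mean, with starting fluorescence not abnormally high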;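 note: negative B-score means reduced calcium response which marks RGS4 activation or potentiation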
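Assay system: Inducible-RGS4 HEK293 cells carrying M3 receptor | Schedule: Compound preincubation 20 min at room temperature before agonist | Signal: Kinetic calcium fluorescence imaging with Fluo4-AM dye, 2 µM | Read-out basis: B score from integrated fluorescence ratio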
PHOSPHO1 block: inhibitors of human PHOSPHO1 phosphatase | Q8TCT1 | hit rate 1.1% among 290,000 | recombinant PHOSPHO1, absorbance phosphatase assay | inhibition, % at 13.3 µM; in the data active = inhibition above about 60%
Target sequence (Q8TCT1 whole entry, looked up): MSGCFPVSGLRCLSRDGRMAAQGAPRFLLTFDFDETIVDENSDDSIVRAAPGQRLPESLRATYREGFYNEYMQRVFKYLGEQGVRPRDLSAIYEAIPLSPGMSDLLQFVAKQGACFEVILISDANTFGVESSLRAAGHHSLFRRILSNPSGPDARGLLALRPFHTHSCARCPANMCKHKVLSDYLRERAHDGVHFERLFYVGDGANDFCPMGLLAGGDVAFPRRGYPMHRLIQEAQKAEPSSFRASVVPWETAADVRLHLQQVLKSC
MrgX1 PAM: allosterically activates human MrgX1 receptor signaling | Q96LB2 | MrgX1-HEK293, Fluo-4 calcium flux, FDSS; stronger effect = higher value | B-score at 10 µM | hit rate 0.63% among 310,000;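 active = plate-corrected calcium response at least 3 library SD above typical, normal starting fluorescence, not activating the receptor alone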;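 note: compound read alongside a low EC10 to EC30 dose of BAM8-22 agonist; peak minus trough fluorescence over baseline measured at the second addition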
MrgX1 antag: blocks BAM8-22 activation of human MrgX1 receptor | Q96LB2 | MRGX1-HEK293 calcium flux, Fluo-4, BAM8-22 antagonism; stronger effect = lower value | B-score at 10 µM | hit rate 1.3% among 310,000;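 active = calcium-response B-score plate-corrected more than 3 library SD below zero, starting fluorescence within 5 deviations, no agonist response on first addition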;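 note: peak minus trough fluorescence over baseline after final BAM8-22 challenge near maximal dose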
RGS4 inh valid: RGS4 inhibitor validation; shares compounds with RGS4 inh; HEK293 M3R/RGS4, carbachol calcium Fluo-4 fluorescence; carbachol added at its EC20; 0 = buffer wells, 100 = carbachol control; calcium response, % at 10 µM; hit rate 65% among 1,700;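 active = duplicate-averaged calcium response above the buffer-only control mean plus 5 SD of those controls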;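 note: integrated fluorescence ratio F max minus min over baseline F0; higher response in RGS4-induced cells means RGS4 inhibition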
M3R Ca ctr: checks RGS4 inhibitor effects in non-induced HEK293 M3R cells; shares compounds with RGS4 inh; hit rate 20% among 1,900; carbachol calcium Fluo-4; submaximal (EC20) carbachol stimulus; buffer wells 0%, carbachol control wells 100%; activity (percent), % at 10 µM; call rule not given here;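 note: RGS4 induction absent so cells express M3R without RGS4; higher means more calcium signal and flags a non-specific hit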
M3R basal Ca ctr: second counter-screen for RGS4 inhibitors: non-induced cells without carbachol; HEK293 M3R/RGS4 non-induced, Fluo-4 calcium, no carbachol; normalised: buffer wells 0%, carbachol wells 100%; shares compounds with RGS4 inh; hit rate 22% among 1,900; calcium response (agonist-mode artifact), % at 10 µM;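 active = duplicate-averaged calcium rise in uninduced cells above buffer wells' mean plus 5 SD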
The depositor's hits bear a star; i = inactive; / = not tested or not shown.

SMILES	RGS4 inh	MrgX1 agonist	RGS4 pot	PHOSPHO1 block	MrgX1 PAM	MrgX1 antag	RGS4 inh valid	M3R Ca ctr	M3R basal Ca ctr
S=c1[nH]nc(-c2cccs2)n1/N=C/c1c(Cl)cccc1Cl	11*	i	i	52	i	i	17%*	i	i
COc1ccc(/C=N/NC(=O)c2nnn(-c3nonc3N)c2-c2cccc(OC)c2)cc1	i	i	i	28	7.2*	i	/	30%*	8.0%*
COc1cccc(/C=C/C(=O)c2c(O)cc(C)oc2=O)c1O	7.3*	i	i	0	i	i	37%*	i	i
Cc1cc(C)n(C(C[N+](=O)[O-])c2ccc(Cl)cc2)n1 (stereo not drawn)	14*	i	i	-1	i	i	8.0%*	44%*	22%*
O=C(CNc1ccc(Br)cc1)c1ccc(O)cc1	9.6*	i	i	-4	i	i	22%*	i	i
O=c1nc(N2CCCCC2)nc(Nc2ccccc2)[nH]1	i	i	i	9	i	i	i	i	i
O=C(NC(=S)NCc1ccccc1)c1cccs1	i	i	i	17	i	i	/	/	/
CC(=O)Oc1cc2c(cc1Cl)C(c1cccs1)CC1(CC(C)(C)NC(=S)N1)O2 (stereo not drawn)	i	i	i	1	i	i	/	/	/
COCCN(Cc1cc2cc3c(cc2nc1Cl)OCO3)C(=O)c1ccc(C)cc1	i	i	i	-17	i	i	/	/	/
Cn1ncc2c(N3CCN(c4ccccc4F)CC3)ncnc21	i	i	i	11	i	i	/	/	/
CCN(CC)CCN(C(=O)c1ccc2c(c1)CCCC2)c1nc2ccc(OC)cc2s1	i	i	i	18	i	i	i	i	i
O=c1[nH]c(-c2ccccc2Cl)nc2c1sc(=S)n2-c1ccccc1	5.1*	/	i	7	/	/	12%*	i	i
Cc1nn2c(-c3ccc(F)cc3)ccnc2c1Br	i	i	i	20	i	i	/	i	i
CCCCC1=CC2=C(c3ccco3)C(=O)C(C)(OC(=O)c3ccc(OC)cc3)C(=O)C2=CN1C1CCCC1 (stereo not drawn)	i	i	i	/	i	i	i	i	102%*
O=C(NC1CCCc2ccccc21)c1cc(S(=O)(=O)N2CCOCC2)ccc1F (stereo not drawn)	i	i	i	2	i	i	/	/	/
Cc1ncc(CO)c(/C=N/NC(=O)c2cc3c(s2)CCCC3)c1O	7.2*	i	i	8	i	i	102%*	78%*	35%*
CC1(C)Cc2ccccc2C(/C(=N\Nc2cccc(Cl)c2)C(N)=O)=N1	6.6*	i	i	24	i	i	16%*	i	i
CSc1ccc(/C=C/C(=O)c2c(O)cc(C)oc2=O)cc1	6.1*	i	i	13	i	i	24%*	i	7.5%*
O=C(NCc1cccnc1)c1cc2nc(-c3ccc4c(c3)OCO4)cc(C(F)(F)F)n2n1	i	i	i	18	i	i	/	/	/
CC(C)Oc1ccc(C(CC(=O)O)NC(=O)c2cccs2)cc1 (stereo not drawn)	i	i	i	11	i	i	/	/	/
CCOC(=O)C1=C(C)Nc2nc(=S)[nH]n2C1c1ccc(Cl)cc1 (stereo not drawn)	9.2*	/	i	97*	/	/	14%*	35%*	18%*
COc1ccc(C(=O)N/C(=C\c2ccccc2)C(=O)NCc2cccnc2)cc1	i	i	i	23	i	i	i	i	i
Oc1ccc(C[C@H]2CNCCN2CCC23CC4CC(CC(C4)C2)C3)cc1	i	i	i	/	i	i	/	i	i
